Results filed as inconclusive are left out.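 The calls were made as follows, unless noted: active = cell viability at or below a set limit in both duplicate runs, the limit being the all-compound median minus 4 SD (cut at about 23% in these data, passing the limit was not always enough); inconclusive = no clear call, values can overlap the other calls; inactive = the rest.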
Assays:
[1] = S. cerevisiae growth inhibition in permissive medium (OD615), pilot counter-assay for S. cerevisiae lifespan shortening project, permissive growth control (AID 705;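 active = growth inhibition above 25% in both replicates, a cutoff set 3 SD above the mean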); conditions: OD615, 24 h, at 10 µM, active compounds read high
Method in brief: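 Timing: 24 h exposure, 30 °C / Material: Saccharomyces cerevisiae strain carrying genetically modified DeaD replicative-lifespan system / Signal: OD at 615 nm / Compound: 10 µM single dose, 0.25% DMSO / Medium: SC raffinose/galactose permissive medium / Evaluation: reduction in yeast growth (OD615)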

[2] = S. cerevisiae growth inhibition in restrictive medium, OD615, pilot screen, restrictive growth control, yeast lifespan reduction project (AID 706;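 active = growth inhibition above a set limit, 3 SD over mean compound inhibition, in both replicates, cut at about 43% in these data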;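 also: modified DeaD lifespan yeast strain shifted to restrictive glucose medium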); conditions: OD615, 48 h, at 10 µM, active compounds read high
Method in brief: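 System: Engineered S. cerevisiae DeaD strain | Detection: OD615 | Buffer or medium: CSMM-D glucose medium | Doses: 10 µM compound, 0.25% DMSO | Timing: 4 h pre-growth plus 48 h compound exposure, 30 °C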

[3] = doxorubicin toxicity protection in MRP-1 cells – H69AR cells, CellTiter-Glo, duplicate, MRP-1 activator project, pilot screen (AID 807;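 active = viability increase at or above a cutoff of the median across tested compounds plus 3 SD, cut at about 8.5% in these data, passing the limit was not always enough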;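 also: compound pretreatment 18-22 h then 72 h combined with doxorubicin; 0% = doxorubicin alone and 100% = vehicle without doxorubicin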); conditions: H69AR viability with doxorubicin, CellTiter-Glo luminescence; at 10 µM; active compounds read high
[4] = viability of HCT116 without oncogenic beta-catenin – human colon tumor cells, pilot screen (AID 823); conditions: HCT116 beta-catenin knockout viability, CellTiter-Glo, 60 h; at 10 µM; active compounds read low;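 also: 0% = wells killed by 20 µM Hyamine and 100% = untreated DMSO cell wells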
[5] = viability of PTEN-null HCT116 cells – cell-based, HCT116 clonal line, CellTiter-Glo, pilot screen (AID 824;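 active = viability at or below 27.92% in each of two runs, the all-compound median minus 4 SD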;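 also: 0% = 20 µM Hyamine control and 100% = vehicle cell control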); conditions: HCT116 PTEN-deleted viability, 60 h, at 10 µM, active compounds read low
[6] = RAM pathway blockade in budding yeast – dse1pr::URA3 reporter, 5-FOA selection, pilot screen (AID 869;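 active = inhibition over a set limit, the all-compound mean plus 3 SD, in both replicate runs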;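 also: 0% = DMSO wells with no growth and 100% = 10 µM 1-NA-PP1 with full growth; RAM network block rescues cells from 5-FOA so hits raise OD615 growth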); conditions: S. cerevisiae dse1pr::URA3 5-FOA growth, OD615, 2 d; at 10 µM; active compounds read high; strain carries analog-sensitive mutant Cbk1 kinase
[7] = RAM signaling pathway blockade in yeast – S. cerevisiae, Pdr1DBD-CYC8 efflux-inhibited sensitized strain, primary screen (AID 1298;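 active = RAM network inhibition above 8.4% in each of two replicates, 3 SD over the compound average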;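 also: 0% = DMSO untreated cells without growth and 100% = 10 µM 1-NA-PP1 full growth; higher means more yeast growth rescued from 5-FOA killing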); conditions: S. cerevisiae cbk1-as DSE1-URA3 strain, 5-FOA growth OD615, 2 d; at 50 µM; active compounds read high

O=C(NCc1cccnc1)c1ccc(CS(=O)(=O)c2ccc(Br)cc2)o1
inactive: growth inhibition [1] -8.28% | growth inhibition [2] -13.7% | viability increase [3] -1.28% | viability [4] 95.3% | viability [5] 92.8% | inhibition [6] 0.655% | RAM network inhibition [7] 3.41%

O=C(c1cc(-c2ccccc2)nc2ccccc12)N1CCOCC1
inactive: growth inhibition [1] -4.54% | growth inhibition [2] -9.07% | viability increase [3] -3.82% | viability [4] 102% | viability [5] 90.8% | inhibition [6] -0.135% | RAM network inhibition [7] 1.87%

Cc1ccc2oc(=O)n(CCOc3ccccc3Cl)c2c1
inactive: growth inhibition [1] 2.37% | growth inhibition [2] 0.755% | viability increase [3] 2.94% | viability [4] 88.5% | viability [5] 83.9% | inhibition [6] 0.955% | RAM network inhibition [7] 2.66%

CCOC(=O)C(C)c1nn(C)c(=O)c2ccccc12 (stereo unspecified)
inactive: growth inhibition [1] -3.15% | growth inhibition [2] -5.69% | viability increase [3] -2.34% | viability [4] 97.4% | viability [5] 92.7% | inhibition [6] 1.42% | RAM network inhibition [7] 1.72%

CCCCn1c(CN2CCN(C(=O)c3ccco3)CC2)nc2c1c(=O)n(C)c(=O)n2C
inactive: growth inhibition [1] -3.45% | growth inhibition [2] -7.47% | viability increase [3] -4.33% | viability [4] 101% | viability [5] 98% | inhibition [6] 0.905% | RAM network inhibition [7] 2.15%

CCOC(=O)CN1C(=O)C(O)(CC(=O)c2ccccn2)c2ccccc21 (stereo unspecified)
inactive: growth inhibition [1] -10.3% | growth inhibition [2] 3.35% | viability increase [3] -4.5% | viability [4] 82.8% | viability [5] 92% | inhibition [6] 1.31% | RAM network inhibition [7] 1.78%

COCC(=O)Nc1cc(=O)n(C)c(=O)n1C
inactive: growth inhibition [1] -4.37% | growth inhibition [2] -24.4% | viability increase [3] -1.62% | viability [4] 100% | viability [5] 94.4% | inhibition [6] 1.73% | RAM network inhibition [7] -0.05%

Cn1c(NC(=O)Cc2cccs2)cc(=O)n(C)c1=O
inactive: growth inhibition [1] 5.64% | growth inhibition [2] 5.55% | viability increase [3] -0.45% | viability [4] 105% | viability [5] 101% | inhibition [6] 1.26% | RAM network inhibition [7] -2.37%

CCn1nc(C(=O)OCC(=O)c2ccc3c(c2)OCCO3)c2ccccc2c1=O
inactive: growth inhibition [1] -8.66% | growth inhibition [2] -8.03% | viability increase [3] -3.31% | viability [4] 89.9% | viability [5] 90.3% | inhibition [6] 1.78% | RAM network inhibition [7] 3.16%

Cc1cc(NC(=O)C2CC(c3ccc(F)cc3)=NO2)n(-c2ccccc2)n1 (stereo unspecified)
inactive: growth inhibition [1] -12.7% | growth inhibition [2] 2.08% | viability increase [3] 0.96% | viability [4] 97.1% | viability [5] 95.7% | inhibition [6] 1.16% | RAM network inhibition [7] -1.56%

c1ccc(-c2cnn3nnnc3n2)cc1
inactive: growth inhibition [1] 0.085% | growth inhibition [2] -12.7% | viability increase [3] -1.17% | viability [4] 102% | viability [5] 97.9% | inhibition [6] 1.85% | RAM network inhibition [7] 1.66%

CCOC(=O)N1CCC(NC(=O)c2ccc(NC(=O)C3CCCO3)cc2)CC1 (stereo unspecified)
inactive: growth inhibition [1] -10.8% | growth inhibition [2] -9.25% | viability increase [3] 0.49% | viability [4] 97.8% | viability [5] 105% | inhibition [6] 1.09% | RAM network inhibition [7] -0.36%

CCCCNC(=O)c1ccc2nc(-c3ccco3)c(-c3ccco3)nc2c1
inactive: growth inhibition [1] -4.73% | growth inhibition [2] -6.49% | viability increase [3] -1.69% | viability [4] 104% | viability [5] 97.5% | inhibition [6] 1.85% | RAM network inhibition [7] 1.63%

C=CCn1c(=N)c(C(=O)OCC)cc2c(=O)n3cc(C)ccc3nc21
inactive: growth inhibition [1] 1.62% | growth inhibition [2] 0.61% | viability increase [3] -1.79% | viability [4] 87% | viability [5] 87.4% | inhibition [6] 1.7% | RAM network inhibition [7] 3.98%

O=C(NC1CCCC1)C1C2C=CC3(CN(Cc4cccs4)C(=O)C13)O2 (stereo unspecified)
inactive: growth inhibition [1] -17.8% | growth inhibition [2] -17.1% | viability increase [3] -1.96% | viability [4] 94.8% | viability [5] 101% | inhibition [6] 0.615% | RAM network inhibition [7] 5%

CCCCS(=O)CC(CS(=O)CCCC)OC(=O)c1ccccc1 (stereo unspecified)
inactive: growth inhibition [1] 4.33% | growth inhibition [2] 5.83% | viability increase [3] -1.89% | viability [4] 102% | viability [5] 96.1% | inhibition [6] 0.405% | RAM network inhibition [7] 2.4%

CCOC(=O)c1sc2nc(NC(=O)C3CC3)sc2c1C
inactive: growth inhibition [1] -0.51% | growth inhibition [2] -2.08% | viability increase [3] -5.8% | viability [4] 86% | viability [5] 82.2% | inhibition [6] 4.2% | RAM network inhibition [7] 3.96%

CC1CCN(c2ncnc3c2cnn3-c2ccccc2)CC1
inactive: growth inhibition [1] 7.81% | growth inhibition [2] 10.9% | viability increase [3] 4.17% | viability [4] 77.8% | viability [5] 87.3% | inhibition [6] 0.495% | RAM network inhibition [7] -1.46%

O=C(CSc1nccc2ccccc12)N1CCN(c2ccccn2)CC1
inactive: growth inhibition [1] -3.48% | growth inhibition [2] 8.46% | viability increase [3] -2.78% | viability [4] 97.5% | viability [5] 99.8% | inhibition [6] 0.295% | RAM network inhibition [7] -0.26%

CC(=O)CC(=O)Nc1cccc2c1CCCC2
inactive: growth inhibition [1] -1.4% | growth inhibition [2] -1.66% | viability increase [3] -1.76% | viability [4] 92.6% | viability [5] 91.5% | inhibition [6] -0.665% | RAM network inhibition [7] 1.72%

CCC/C(=C1/C(=O)CC(C)(C)C(C(=O)OC)C1=O)N1CCCC1 (stereo unspecified)
inactive: growth inhibition [1] -4.46% | growth inhibition [2] 5.2% | viability increase [3] -1.41% | viability [4] 95.1% | viability [5] 97.5% | inhibition [6] 1.51% | RAM network inhibition [7] -2.05%

CCOC(=O)N1CCC(N2C(=O)c3ccccc3C2=O)CC1
inactive: growth inhibition [1] -1.78% | growth inhibition [2] -3.71% | viability increase [3] 0.37% | viability [4] 102% | viability [5] 98.8% | inhibition [6] 1.98% | RAM network inhibition [7] -0.31%

CC1CCCN(Cc2nc3c(c(=O)n(C)c(=O)n3C)n2Cc2c(F)cccc2Cl)C1 (stereo unspecified)
inactive: growth inhibition [1] -8.39% | growth inhibition [2] -6.31% | viability increase [3] -4.6% | viability [4] 84.4% | viability [5] 80.2% | inhibition [6] 1.09% | RAM network inhibition [7] 10.9%

CC(=O)c1c(C)nn(C(=O)c2cccs2)c1C
inactive: growth inhibition [1] 1.07% | growth inhibition [2] 5.09% | viability increase [3] -0.49% | viability [4] 91% | viability [5] 106% | inhibition [6] 1.89% | RAM network inhibition [7] -0.62%

COc1cccc(C2NC(=O)NC(C)=C2C(=O)Nc2ccc(C)cc2)c1OC (stereo unspecified)
inactive: growth inhibition [1] -1.23% | growth inhibition [2] -4.83% | viability increase [3] 0.13% | viability [4] 98.5% | viability [5] 99.7% | inhibition [6] 0.455% | RAM network inhibition [7] 6.12%

Cc1cccc(C)c1Nc1nc2ccccc2o1
inactive: growth inhibition [1] -7.32% | growth inhibition [2] 11.5% | viability increase [3] -0.76% | viability [4] 93.3% | viability [5] 94.3% | inhibition [6] 1.97% | RAM network inhibition [7] -0.32%

Cc1cc(C(=O)NCc2ccc3c(c2)OCO3)n(-c2ccccc2)n1
inactive: growth inhibition [1] -8.49% | growth inhibition [2] -5.84% | viability increase [3] -0.01% | viability [4] 92.2% | viability [5] 96.3% | inhibition [6] 0.985% | RAM network inhibition [7] 4.44%

COc1ccccc1N1CCN(C(CNS(=O)(=O)c2cccs2)c2cccnc2)CC1 (stereo unspecified)
inactive: growth inhibition [1] -6.17% | growth inhibition [2] -25.5% | viability increase [3] -3.42% | viability [4] 87.8% | viability [5] 79.1% | inhibition [6] 1.8% | RAM network inhibition [7] 5.16%

CCOC(=O)c1[nH]c2ccccc2c1NC(=O)CC(C)(C)C
inactive: growth inhibition [1] 5.14% | growth inhibition [2] -9.95% | viability increase [3] -3.69% | viability [4] 99.4% | viability [5] 96% | inhibition [6] 1.65% | RAM network inhibition [7] 1.45%

O=S(=O)(c1ccc(Br)cc1)N1CCn2c(nc3ccccc32)C1
inactive: growth inhibition [1] -6.87% | growth inhibition [2] -3.65% | viability increase [3] -2.52% | viability [4] 101% | viability [5] 97.5% | inhibition [6] 2.46% | RAM network inhibition [7] 6.31%

O=C(NCCn1ccc2ccccc21)c1ccc(S(=O)(=O)N2CCCCC2)cc1
inactive: growth inhibition [1] -12.5% | growth inhibition [2] -22.4% | viability increase [3] -5.02% | viability [4] 79.6% | viability [5] 71.1% | inhibition [6] 0.45% | RAM network inhibition [7] 4.77%

CCOc1cccc(C2c3c(oc4cc(C)c(C)cc4c3=O)C(=O)N2CCCN(C)C)c1 (stereo unspecified)
inactive: growth inhibition [1] 1.31% | growth inhibition [2] -0.895% | viability increase [3] -3.58% | viability [4] 92.9% | viability [5] 85.9% | inhibition [6] 1.8% | RAM network inhibition [7] 2.55%

CCCc1cc(C(=O)Nc2cccc(C(C)=O)c2)no1
inactive: growth inhibition [1] -4.86% | growth inhibition [2] 1.98% | viability increase [3] 0.44% | viability [4] 104% | viability [5] 92.3% | inhibition [6] 1.75% | RAM network inhibition [7] 2.91%

Source: PubChem BioAssay
